# High-throughput results deposited in PubChem by several laboratories.
# RORa activator – activators of human nuclear receptor RORA; P35398; CHO-K1 Gal4-RORA LBD luciferase reporter, luminescence; percent increase over mock-subtracted basal signal; activation, % at 10 µM; hit rate 1.5% among 65,000;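 active means activation above the mean of all tested compounds plus 3 SD, cut at about 49% in these data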;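 further: 0% = DMSO-treated RORA cells and 100% = added signal equal to DMSO minus mock-transfected cells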
# M1 ag – activates the M1 muscarinic receptor. CHO-M1 cells, Fluo-4 calcium fluorescence, agonist mode; active compounds read high. B-score at 10 µM. hit rate 3% among 64,000;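 active means fluorescence rise, raw or as B-score row- and column-corrected plate score, outside the 99.7% band of its plate's samples, either direction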
# D1 mod – D1 dopamine receptor (human) allosteric modulation | AID 641 | hit rate 5.9% among 58,000 | HEK293 D1, CRE-luciferase, dopamine EC30 potentiation; actives deviate in either direction | P21728 | B-score at 10 µM;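 active means luminescence count or its row- and column-corrected plate score outside the 99.7% band of the plate's sample wells, on either side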
# M1 antag – M1 muscarinic receptor (rat) antagonism | B-score at 10 µM | P08482 | CHO-M1 cells, Fluo-4 calcium, ACh EC80 antagonist mode; active compounds read low | hit rate 3.4% among 64,000;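 active means calcium fluorescence response, raw or row-and-column corrected B-score, differing from the plate sample mean either way at a set confidence level, mostly lower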
# Target sequence (P08482 whole entry, looked up): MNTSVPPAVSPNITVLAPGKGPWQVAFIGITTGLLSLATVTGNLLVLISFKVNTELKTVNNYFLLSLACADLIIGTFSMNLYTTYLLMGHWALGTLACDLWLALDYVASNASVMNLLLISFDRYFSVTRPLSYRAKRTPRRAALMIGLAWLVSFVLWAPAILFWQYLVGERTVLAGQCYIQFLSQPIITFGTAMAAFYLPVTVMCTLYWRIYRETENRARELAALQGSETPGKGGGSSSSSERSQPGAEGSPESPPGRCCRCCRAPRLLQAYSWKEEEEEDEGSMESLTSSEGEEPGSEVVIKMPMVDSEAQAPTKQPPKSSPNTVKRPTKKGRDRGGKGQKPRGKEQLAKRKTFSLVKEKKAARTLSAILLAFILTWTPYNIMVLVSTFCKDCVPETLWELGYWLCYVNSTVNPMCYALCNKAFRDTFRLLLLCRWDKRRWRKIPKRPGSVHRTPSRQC
# SF1 activator – SF-1 (human) activation; CHO-K1 Gal4-SF-1 LBD luciferase reporter; % increase over DMSO SF-1-specific signal; activation, % at 10 µM; hit rate 1.9% among 65,000;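 active means activation above the mean activation of all tested compounds plus 3 SD, cut at about 50% in these data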
#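 Material: CHO-K1 cells with Gal4–hSF-1 LBD chimera plus Gal4-driven luciferase / Input: 4,000 CHO-K1 cells per well / Incubation: compound exposure 20 h at 37 °C / Signal: luminescence read 15 min after SteadyLite luciferase reagent, after room-temperature equilibration / Read-out: percent activation versus DMSO / Benchmarks: DMSO negative control and −SF1 background wells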
# Htt clearance – mutant huntingtin protein clearance; AID 853; hit rate 0.42% among 47,000; HeLa Exon1htt(103Q)mCFP, aggregate imaging; zero = plate's median compound well; inhibition, % at 1.5 µM;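 active means inhibition of aggregate fluorescence above about 70%, also judged a hit by eye on the cell image, limit read from the data, passing the limit was not always enough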;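 further: cells exposed to compound for three days before fixation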
# M1 antag conf – confirmation of rat M1 muscarinic receptor antagonists; calcium response (max-min fluorescence) at 10 µM; hit rate 43% among 1,700; CHO-M1 cells, Fluo-4 calcium, ACh EC80 antagonism; active compounds read low; shares compounds with M1 antag;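 active means calcium response below the same-plate mean of wells given acetylcholine alone at its 80%-effect dose, minus 3 SD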;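 further: raw fluorescence intensity difference in arbitrary instrument units and not normalized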
# mGluR4 antag – mGluR4 (human) activity, M1 antagonist secondary assay | fluorescence response (max-min) at 10 µM | shares compounds with M1 antag | CHO-mGluR4 calcium flux, Fluo-4 fluorescence, glutamate EC80; active compounds read low | AID 678 | hit rate 0.9% among 1,700;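 active means fluorescence response below the plate's average for near-maximal glutamate wells, less 3 SD of those wells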;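 further: raw unnormalized fluorescence span taken in the window right after glutamate addition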
# Numbers without * were called inactive; . = not tested or not shown. The list is not random: actives were taken first. Their share in the collection is about 11%.
SMILES,RORa activator,M1 ag,D1 mod,M1 antag,SF1 activator,Htt clearance,M1 antag conf,mGluR4 antag
c1ccc(-c2cc3c(N4CCOCC4)ncnc3s2)cc1,12,-0.37,14*,-2.6*,-6,.,497,214
COC(=O)c1ccccc1NC(=O)CSc1nc2c(c(=O)n(C)c(=O)n2C)n1C,7,-0.21,0.57,1.2,-20,-73,.,.
CCCc1oc2c(c(=O)c1CC)C(=O)CC(C)(C)C2,-27,0.33,0.42,-0.12,-11,.,.,.
O=C(NCCCN1CCc2ccccc2C1)C1CCN(c2nnc(-n3cccc3)s2)CC1,-15,-0.096,.,-2.9*,-12,.,337*,209
COC(=O)Cn1cc(C(=O)C2CC2)c2ccccc21,10,0.12,-0.64,-1.6*,-4,28,540,196
CCOCCCn1c(=N)c(C(N)=S)cc2c(=O)n3cccc(C)c3nc21,-9,-0.74,-0.18,-4.1*,-6,-39,516,248
CCN(CC)CCCNC(=O)c1cc(-c2ccc(Cl)c(Cl)c2)on1,2,-0.87,-1.1,-3*,0,.,474*,176
CCC(=O)N1CCN(c2ccccc2NC(=O)COc2cccc(C)c2)CC1,15,2.6,1.2,-0.6,-3,48,.,.
COC(=O)c1ccc(C2c3c(n[nH]c3C)C(=O)N2c2ccc(C)cc2)cc1 (configuration not stated),-4,-0.52,0.03,-1*,-21,-359,450*,206
Cn1nnnc1SCCNCc1ccncc1,-14,-0.074,-0.0024,-0.18,5,-32,.,.
CC(C)c1ccc(O)c(N)c1,-6,0.53,.,-2.6*,-10,.,697,208
OC(COc1ccc(C2C=CCC2)cc1)CN1CCCCC1 (configuration not stated),-11,-1.1,-0.78,-4.1*,2,.,422*,246
CCNc1nc(Oc2ccc(C(=O)OC)cc2)nc(N(C)C)n1,4,-0.59,2.1,-0.022,-22,-36,.,.
CN(C(=O)c1cc2sccc2n1C)C1CCCCC1,1,0.75,-1.7,-3.2*,2,6,628,236
CS(=O)(=O)Nc1ccccc1C(=O)Nc1cccc(Cl)c1,1,1.6,-2.3,-2.5*,-1,5,627,187
Cn1c(CO)nc2cc(N)ccc21,-10,-0.3,0.3,0.57,16,-97,.,.
CC(=O)NC12CC3CC(C)(C1)CC(NC(C)=O)(C3)C2,-13,-0.17,-0.014,-0.29,-2,.,.,.
COC(=O)C1=CNC=C(C(=O)OC)C1c1ccc(C(=O)OC)cc1,-23,-0.019,0.61,-3.2*,-6,.,398*,220
c1ccc(CNc2nnnn2-c2ccccc2)cc1,.,.,.,.,.,-38,.,.
C=C(C)Cn1c(SCC)nc2ccccc2c1=O,-4,0.4,5,-4.1*,-11,-38,566,200
Cc1nc2c(C(=O)N3CCCC3)cnn2c(C)c1Cc1c(F)cccc1Cl,.,.,.,.,.,-67,.,.
CCN1C(=O)c2ccccc2S(=O)c2ccc(C(=O)N3CCN(C(=O)c4ccco4)CC3)cc21 (configuration not stated),-5,-0.026,.,-1.3*,-7,.,485,220
CCOCCCn1c(=S)[nH]c2cc(C(=O)NCCN(CC)CC)ccc2c1=O,1,0.12,0.12,-8.8*,13,-49,538,204
O=C(c1cc(-c2ccco2)on1)N1CCN(C(c2ccccc2)c2ccccc2)CC1,-4,-1.5,-0.4,-2.7*,-18,-5,458,170
CC(CN(C)Cc1ccccc1)OC(=O)c1cccs1 (configuration not stated),-10,-0.013,-0.3,-0.76,-5,-5,.,.
O=[N+]([O-])c1ccc(Sc2nccn2Cc2ccccc2)c([N+](=O)[O-])c1,.,.,.,.,.,21,.,.
O=C(NCCCN1CCN(Cc2ccccc2)CC1)C1CCN(c2nnc(-n3cccc3)s2)CC1,1,0.05,-2,-6.9*,4,.,419*,181
COc1cc(C(=O)N2CCN(c3cccc(C)c3C)CC2)cc(OC)c1OC,-16,0.067,1.7,1.5,5,59,.,.
CCc1c(C#N)c(SCc2c(C)noc2C)nc2c1C(=O)CC(C)(C)C2,-12,-0.037,3.6,-0.13,-1,.,.,.
